Experimental data as given in ChEMBL document CHEMBL4765386, “Discovery of tertiary amide derivatives incorporating benzothiazole moiety as anti-gastric cancer agents in vitro via inhibiting tubulin polymerization and activating the Hippo signaling pathway” (Eur J Med Chem, 2020).
Calls of active or inactive are those of the source. No cut-off for these calls is given here.

Legend:
MGC-803 [1] = test: Induction of apoptosis in human MGC-803 cells assessed as upregulation of t-Bid at 20 to 60 nM incubated for 48 hrs by Western blot analysis; type: functional, cell-based; conditions: dose 20-60 nM
Summary of the method: (§1)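 Western blot on MGC-803 and SGC-7901 cells given 20, 40 and 60 nM compound or DMSO for 48 h. Denatured lysates were run on SDS-PAGE and transferred to PVDF, then probed with primary and secondary antibodies to detect apoptosis-related proteins.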

PC-3 = test: Antiproliferative activity against human PC-3 cells assessed as reduction in cell viability incubated for 48 hrs by MTT assay; type: functional, cell-based; conditions: PC-3, 48 h
Summary of the method: (§2)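 MTT assay. 5,000 cells per well in RPMI-1640 with 10% FBS and penicillin/streptomycin at 37 °C, 5% CO2. Compound added 24 h after seeding and left for 48 h. MTT was then added for 4 h at 37 °C, formazan dissolved in DMSO and absorbance read at 490 nm. IC50 calculated from three independent experiments.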

MGC-803 [2] = test: Activation of Hippo signaling pathway in human […] cells assessed as decrease in c-MYC expression incubated for 48 hrs by Western blot analysis; type: cell-based; conditions: filed as activator, dose 20-60 nM
Summary of the method: (§3)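 Western blot on gastric cancer cells exposed to compound or DMSO at 20, 40 and 60 nM for 48 h. Cells were lysed, then the denatured lysates were separated by SDS-PAGE and transferred to PVDF. Membranes were blocked and probed with primary and then secondary antibodies. Hippo pathway proteins were detected.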

SGC-7901 [3] = test: Induction of apoptosis in human SGC-7901 cells assessed as downregulation of XIAP at 20 to 60 nM incubated for 48 hrs by Western blot analysis; type: functional, cell-based; conditions: dose 20-60 nM; summary of the method: as §1
SGC-7901 [4] = test: Induction of apoptosis in human SGC-7901 cells assessed as increase in caspase-3 cleavage at 20 to 60 nM incubated for 48 hrs by Western blot analysis; type: functional, cell-based; conditions: dose 20-60 nM
Summary of the method: (§4)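 Cells grown in RPMI-1640 with 10% FBS, penicillin/streptomycin at 37 °C, 5% CO2. Exposure to 20, 40 or 60 nM for 48 h alongside DMSO control. Lysates denatured, resolved by SDS-PAGE, transferred to PVDF, blocked, then probed with primary and secondary antibodies.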

MGC-803 [5] = test: Inhibition of colony formation in human MGC-803 cells at 20 to 60 nM incubated for 7 days by crystal violet staining based assay; type: functional, cell-based; conditions: dose 20-60 nM, time 7.0 day
Summary of the method: (§5)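 Cells maintained in RPMI-1640 with 10% FBS at 37 °C, 5% CO2; incubated with 20, 40 and 60 nM for 7 days before colony counting.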

SGC-7901 [6] = test: Induction of apoptosis in human SGC-7901 cells assessed as late apoptotic cells at 40 nM incubated for 48 hrs by annexin V-FITC and PI staining based flow cytometry analysis (reference value: 2.4 %); type: functional
SGC-7901 [7] = test: Activation of Hippo signaling pathway in human SGC-7901 cells assessed as decrease in Bcl-2 expression incubated for 48 hrs by Western blot analysis; type: cell-based; conditions: filed as activator, dose 20-60 nM; summary of the method: as §3
SGC-7901 [8] = test: Induction of cell cycle arrest in human SGC-7901 cells assessed as upregulation of Histone-H3 Ser10 at 20 to 60 nM incubated for 48 hrs by Western blot analysis; type: functional, cell-based; conditions: dose 20-60 nM; summary of the method: as §4
SGC-7901 [9] = test: Induction of apoptosis in human SGC-7901 cells assessed as downregulation of c-IAP2 at 20 to 60 nM incubated for 48 hrs by Western blot analysis; type: functional, cell-based; conditions: dose 20-60 nM; summary of the method: as §4
SGC-7901 [10] = test: Induction of apoptosis in human SGC-7901 cells assessed as early apoptotic cells at 60 nM incubated for 48 hrs by annexin V-FITC and PI staining based flow cytometry analysis (reference value: 1.4 %); type: functional
GES1 = test: Cytotoxicity against human GES1 cells assessed as reduction in cell viability incubated for 48 hrs by MTT assay; type: functional, cell-based; conditions: GES1, 48 h; summary of the method: as §2
SGC-7901 [11] = test: Inhibition of tubulin polymerization in human SGC-7901 cells assessed as decrease in filamentous structure at 20 to 60 nmol/L by DAPI staining based microscopic analysis; type: cell-based; conditions: dose 20-60 nmol/L
Summary of the method: (§6)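 Cells cultured in RPMI-1640 with 10% FBS at 37 °C, 5% CO2, treated 48 h with 20, 40 and 60 nM; stained for β-tubulin (green) and nuclei (blue) and examined by microscopy.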

SGC-7901 [12] = test: Cytotoxicity against human SGC-7901 cells harboring SiYAP assessed as increase in cell viability at 20 to 60 nM incubated for 48 hrs by MTT assay; type: cell-based; conditions: sgc-7901, 48 h, 0.06 µM, dose 20-60 nM
MGC-803 [13] = test: Induction of apoptosis in human MGC-803 cells assessed as early apoptotic cells at 60 nM incubated for 48 hrs by annexin V-FITC and PI staining based flow cytometry analysis (reference value: 2.9 %); type: functional
MGC-803 [14] = test: Induction of apoptosis in human MGC-803 cells assessed as late apoptotic cells at 60 nM incubated for 48 hrs by annexin V-FITC and PI staining based flow cytometry analysis (reference value: 4.1 %); type: functional
MGC-803 [15] = test: Activation of Hippo signaling pathway in human […] cells assessed as downregulation of YAP at 20 to 60 nM incubated for 48 hrs by Western blot analysis; type: cell-based; conditions: filed as activator, dose 20-60 nM; summary of the method: as §3
SGC-7901 [16] = test: Inhibition of colony formation in human SGC-7901 cells at 20 to 60 nM incubated for 7 days by crystal violet staining based assay; type: functional, cell-based; conditions: dose 20-60 nM, time 7.0 day; summary of the method: as §5
MGC-803 [17] = test: Induction of apoptosis in human MGC-803 cells assessed as increase in caspase-9 cleavage at 20 to 60 nM incubated for 48 hrs by Western blot analysis; type: functional, cell-based; conditions: dose 20-60 nM; summary of the method: as §1
SGC-7901 [18] = test: Induction of cell cycle arrest in human SGC-7901 cells assessed as downregulation of Cyclin B1 at 20 to 60 nM incubated for 48 hrs by Western blot analysis; type: functional, cell-based; conditions: dose 20-60 nM; summary of the method: as §4
MGC-803 [19] = test: Antiproliferative activity against human MGC-803 cells assessed as reduction in cell viability incubated for 48 hrs by MTT assay; type: functional, cell-based; conditions: MGC-803, 48 h
Summary of the method: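 MTT assay. Compound added 24 h after seeding and left for 48 h. MTT was then added for 4 h at 37 °C, formazan dissolved in DMSO and absorbance read at 490 nm. IC50 calculated from three independent experiments.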

MGC-803 [20] = test: Induction of cell cycle arrest in human MGC-803 cells assessed as downregulation of Cyclin B1 at 20 to 60 nM incubated for 48 hrs by Western blot analysis; type: functional, cell-based; conditions: dose 20-60 nM; summary of the method: as §4
SGC-7901 [21] = test: Activation of Hippo signaling pathway in human SGC-7901 cells assessed as decrease in c-MYC expression incubated for 48 hrs by Western blot analysis; type: cell-based; conditions: filed as activator, dose 20-60 nM; summary of the method: as §3
SGC-7901 [22] = test: Induction of apoptosis in human SGC-7901 cells assessed as upregulation of DR5 at 20 to 60 nM incubated for 48 hrs by Western blot analysis; type: functional, cell-based; conditions: dose 20-60 nM; summary of the method: as §4
SGC-7901 [23] = test: Inhibition of tubulin polymerization in human SGC-7901 cells assessed as increase in multiple nucleus formation at 20 to 60 nmol/L by DAPI staining based microscopic analysis; type: cell-based; conditions: dose 20-60 nmol/L; summary of the method: as §6
SGC-7901 [24] = test: Induction of apoptosis in human SGC-7901 cells assessed as late apoptotic cells at 20 nM incubated for 48 hrs by annexin V-FITC and PI staining based flow cytometry analysis (reference value: 2.4 %); type: functional
SGC-7901 [25] = test: Activation of Hippo signaling pathway in human SGC-7901 cells assessed as increase in LATS phosphorylation at 20 to 60 nM incubated for 48 hrs by Western blot analysis; type: cell-based; conditions: filed as activator, dose 20-60 nM; summary of the method: as §3

With `COc1ccc(CN(C(=O)CSc2nc3ccccc3s2)c2cc(OC)c(OC)c(OC)c2)cc1O` the Activity (MGC-803 [1]) was “Active”, the IC50 (PC-3) was 2.11 µM and the Activity (MGC-803 [2]) was “Dose-dependent effect”. The Activity (SGC-7901 [3]) was “Active”, the Activity (SGC-7901 [4]) was “Active” and the Activity (MGC-803 [5]) was “Active”. For the same molecule, the Activity (SGC-7901 [6]) was 6.8%, the Activity (SGC-7901 [7]) was “Dose-dependent effect” and the Activity (SGC-7901 [8]) was “Active”. The Activity (SGC-7901 [9]) was “Active”, the Activity (SGC-7901 [10]) was 19.1% and the IC50 (GES1) was 0.249 µM. The Activity (SGC-7901 [11]) was “Active”, the Activity (SGC-7901 [12]) was “Non-Toxic” and the Activity (MGC-803 [13]) was 43%. For the same molecule, the Activity (MGC-803 [14]) was 30.4%, the Activity (MGC-803 [15]) was “Active” and the Activity (SGC-7901 [16]) was “Active”. The Activity (MGC-803 [17]) was “Active”, the Activity (SGC-7901 [18]) was “Active” and the IC50 (MGC-803 [19]) was 0.035 µM. The Activity (MGC-803 [20]) was “Active”, the Activity (SGC-7901 [21]) was “Dose-dependent effect” and the Activity (SGC-7901 [22]) was “Active”. The Activity (SGC-7901 [23]) was “Active”, the Activity (SGC-7901 [24]) was 4.2% and the Activity (SGC-7901 [25]) was “Active”.
